Experimental data pooled from the literature.
Target: Tyrosine-protein kinase ABL2 (ABL2, Homo sapiens, UniProt P42684)

Cc1ccc(NC(=O)c2ccc(C)c(C(F)(F)F)c2)cc1C#Cc1nn(C2CCC(O)CC2)c2ncnc(N)c12 (stereo not drawn)
remaining signal (cell-free assay; 10 µM): 0%

COc1cc2ncnc(Nc3ccc(Oc4ccccc4)c(C)c3C)c2cc1OC
inhibition (enzyme activity, inhibitor; 1 µM): 6%

CC(C)(C)c1nc2c(s1)c1nc(N)ncc1c1ccc(NS(=O)(=O)c3c(F)cccc3F)c(F)c12
remaining activity (enzyme activity, inhibitor, radiometric; 1 µM): 99%

C=CC(=O)Nc1cc(Nc2nccc(Nc3cc(Cl)c(F)cc3C(C)(C)O)n2)c(OC)cc1N1CC[C@@H](N(C)C)C1
inhibition (enzyme activity, inhibitor; 1 µM): 18%

CNC(=O)c1cc(Oc2ccc(NC(=O)Nc3ccc(Cl)c(C(F)(F)F)c3)cc2)ccn1
inhibition (enzyme activity, inhibitor; 0.3 µM): 11%

N#CCCc1ccc2c(c1)-c1[nH]c3ccc([N+](=O)[O-])cc3c1CC(=O)N2
remaining signal (cell-free assay; 0.5 µM): 49.8%

Cc1cc(NC(=O)c2cccc(S(F)(F)(F)(F)F)c2)cc(-n2ccn3nc(-c4cccnc4)cc23)c1
remaining binding (cell-free assay, competition with immobilised ligand; 1 µM): 100%

COc1cc2nccc(Oc3ccc(NC(=O)c4c5n(n(-c6ccc(F)cc6)c4=O)CCCC5)cc3)c2cc1OC
inhibition (enzyme activity, inhibitor; 0.1 µM): 36%

Cc1sc(C(=O)NC2COC2)cc1-n1cc(NC(=O)Nc2c(F)cccc2Cl)cn1
remaining activity (enzyme activity, inhibitor; 10 µM): 123%

Cc1c(NC(=O)c2cc(C(N)=O)nc3cc(F)ccc23)c(C(F)(F)F)nn1Cc1ccc(C(C)(C)C)cc1
remaining binding (cell-free assay, competition with immobilised ligand; 1 µM): 87%

COc1cc(Cl)c(C(=O)N[C@@H](CN[C@H]2CC[C@@H](N)CC2)Cc2ccc(C#N)cc2)cc1-c1ccc(CN[C@H](C)c2ccc(C)cc2)o1
remaining activity (enzyme activity, inhibitor; 1 µM): 87%

C[C@H](c1ccc(F)cc1)N(Cc1cccc(C(=O)O)c1)C(=O)c1cnc2ccccc2c1
remaining binding (cell-free assay, competition with immobilised ligand; 1 µM): 82%

CNC(=O)c1cc2c(Oc3ccc(NC(=O)C4(C(=O)Nc5ccc(F)cc5)CC4)cc3)ccnc2cc1OC
inhibition (enzyme activity, inhibitor, radiometric; 1 µM): 88%

Cc1ccc(Nc2nccc(N(C)c3ccc4c(C)n(C)nc4c3)n2)cc1S(N)(=O)=O
inhibition (enzyme activity, inhibitor; 10 µM): 84%

CN(C(=O)c1ccccc1)c1cc(N(C)c2ccc3c(c2)CCc2ccc(C(=O)NCCN4CCOCC4)cc2C3=O)ccc1F
remaining binding (cell-free assay, competition with immobilised ligand; 1 µM): 100%

CCN(CC)CCNC(=O)c1c(C)[nH]c(/C=C2\C(=O)Nc3ccc(F)cc32)c1C
inhibition (binding, competition with immobilised ligand; 10 µM): 77%

CCCS(=O)(=O)Nc1ccc(F)c(C(=O)c2c[nH]c3ncc(-c4ccc(Cl)cc4)cc23)c1F
inhibition (enzyme activity, inhibitor; 1 µM): < 20%

Cc1cnc(NC2CCOCC2)nc1-n1cnc(C(=O)NC(CN)c2cc(F)cc(Cl)c2)c1 (stereo not drawn)
remaining activity (enzyme activity, inhibitor, radiometric; 1 µM): 87%

O=C1NC(c2ccccn2)Sc2ccccc21 (stereo not drawn)
remaining binding (cell-free assay, competition with immobilised ligand; 1 µM): 85%

O=C1Nc2ccc(Cl)cc2C1=Cc1cc(Cl)c(O)c(Cl)c1
remaining signal (cell-free assay; 0.5 µM): 80.4%

CCCOc1ccc(OC)c(F)c1C(=O)c1ccc(C(=O)N[C@@H]2CNC[C@H]2NC(=O)c2ccc3[nH]ncc3c2)cc1
remaining activity (enzyme activity, inhibitor; 10 µM): 89%
